Test results: ChEMBL document CHEMBL4359929, “Piperidine and piperazine inhibitors of fatty acid amide hydrolase targeting excitotoxic pathology” (Bioorg Med Chem, 2019)
pIC50: −log10 of the molar value. Calls of active or inactive are those of the source. No cut-off for these calls is given here.

Experiments:
[1] = target: T1, Fatty-acid amide hydrolase 1 (Homo sapiens, UniProt O00519); experiment: Inhibition of human recombinant MBP-tagged FAAH expressed in Escherichia coli cells using AAMCA as substrate incubated for 15 mins followed by substrate addition and measured after every 20 mins for 4 hrs by fluorescence based assay
T1 sequence (O00519 whole entry): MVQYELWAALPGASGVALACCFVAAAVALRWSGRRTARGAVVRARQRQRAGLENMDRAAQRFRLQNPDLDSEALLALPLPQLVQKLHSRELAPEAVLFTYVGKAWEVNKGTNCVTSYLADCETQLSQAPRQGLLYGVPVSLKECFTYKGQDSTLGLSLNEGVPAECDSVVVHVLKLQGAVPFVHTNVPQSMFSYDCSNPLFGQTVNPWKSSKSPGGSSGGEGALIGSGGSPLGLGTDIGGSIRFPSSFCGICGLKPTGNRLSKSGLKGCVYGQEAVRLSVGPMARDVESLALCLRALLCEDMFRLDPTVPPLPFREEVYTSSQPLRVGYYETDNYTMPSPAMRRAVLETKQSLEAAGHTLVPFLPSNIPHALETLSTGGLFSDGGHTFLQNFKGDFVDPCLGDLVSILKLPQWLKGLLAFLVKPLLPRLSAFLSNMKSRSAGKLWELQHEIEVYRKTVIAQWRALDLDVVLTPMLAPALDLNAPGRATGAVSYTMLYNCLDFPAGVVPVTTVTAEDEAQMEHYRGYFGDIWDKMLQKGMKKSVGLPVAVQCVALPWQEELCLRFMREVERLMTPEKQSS
Summary of the method: (§1)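 Fluorescent enzyme assay in throughput format. Human recombinant FAAH or purified rat FAAH used arachidonoyl 7-amino-4-methylcoumarin amide as substrate; human recombinant MGL was run by a similar fluorometric procedure.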

[2] = target: T2, Fatty-acid amide hydrolase 1 (Rattus norvegicus, UniProt P97612); experiment: Inhibition of rat recombinant His/GST-tagged FAAH expressed in Escherichia coli cells using AAMCA as substrate incubated for 15 mins followed by substrate addition and measured after every 20 mins for 4 hrs by fluorescence based assay; summary of the method: as §1
T2 sequence (P97612 whole entry): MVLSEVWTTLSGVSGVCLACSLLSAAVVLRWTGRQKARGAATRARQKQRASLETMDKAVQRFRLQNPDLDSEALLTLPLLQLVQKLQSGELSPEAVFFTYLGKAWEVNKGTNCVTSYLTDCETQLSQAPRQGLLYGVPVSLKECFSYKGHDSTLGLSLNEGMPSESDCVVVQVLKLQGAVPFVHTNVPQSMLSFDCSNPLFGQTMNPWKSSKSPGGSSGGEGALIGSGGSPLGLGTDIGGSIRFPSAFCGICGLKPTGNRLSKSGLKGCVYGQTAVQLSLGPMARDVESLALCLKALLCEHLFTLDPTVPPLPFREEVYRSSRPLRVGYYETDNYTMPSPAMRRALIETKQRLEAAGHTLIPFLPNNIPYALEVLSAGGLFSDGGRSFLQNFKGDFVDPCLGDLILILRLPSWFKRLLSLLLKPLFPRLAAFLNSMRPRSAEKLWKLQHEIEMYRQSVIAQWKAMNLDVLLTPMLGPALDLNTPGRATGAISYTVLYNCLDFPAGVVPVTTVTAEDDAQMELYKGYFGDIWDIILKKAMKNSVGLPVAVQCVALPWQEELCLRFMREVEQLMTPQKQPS

Monoglyceride lipase = target: T3, Monoglyceride lipase (Homo sapiens, UniProt Q99685); experiment: Inhibition of human recombinant His-tagged MGL expressed in Escherichia coli BL21 DE3 cells using AHMMCE as substrate preincubated with enzyme for 15 mins followed by substrate addition and measured after every 15 mins for 3 hrs by fluorescence based assay; summary of the method: as §1
T3 sequence (Q99685 whole entry): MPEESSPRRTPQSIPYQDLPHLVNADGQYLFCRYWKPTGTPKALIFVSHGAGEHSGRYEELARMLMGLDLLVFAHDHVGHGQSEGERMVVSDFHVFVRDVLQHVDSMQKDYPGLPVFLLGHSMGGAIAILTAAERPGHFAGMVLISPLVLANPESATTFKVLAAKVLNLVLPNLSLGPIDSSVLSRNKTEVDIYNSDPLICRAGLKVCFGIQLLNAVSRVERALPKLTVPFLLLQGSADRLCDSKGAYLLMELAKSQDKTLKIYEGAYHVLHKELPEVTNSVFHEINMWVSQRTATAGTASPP

[3] = Stability in human liver microsomes assessed as half life; type: ADME, Microsome
Summary of the method: (§2)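 Stability assessed as half-life in human, rat and mouse plasma and gastric fluid, and in human, rat and mouse liver microsomal preparations.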

[4] = Stability in rat liver microsomes assessed as half life; type: ADME, Microsome; summary of the method: as §2
[5] = Stability in mouse liver microsomes assessed as half life; type: ADME, Microsome; summary of the method: as §2
[6] = Stability in human plasma assessed as half life; type: ADME, cell-free; summary of the method: as §2
[7] = Stability in rat plasma assessed as half life; type: ADME, cell-free; summary of the method: as §2
[8] = Stability in mouse plasma assessed as half life; type: ADME, cell-free; summary of the method: as §2
[9] = Stability in human gastric fluid assessed as half life; type: ADME, tissue-based, Gastric juice; summary of the method: as §2
[10] = Stability in rat gastric fluid assessed as half life; type: ADME, tissue-based, Gastric juice; summary of the method: as §2
[11] = Stability in mouse gastric fluid assessed as half life; type: ADME, tissue-based, Gastric juice; summary of the method: as §2
Homo sapiens [12] = species on record: Homo sapiens; experiment: Selectivity ratio of IC50 for human recombinant His-tagged MGL expressed in Escherichia coli BL21 DE3 cells to IC50 for human recombinant MBP-tagged FAAH expressed in Escherichia coli cells by fluorescence based assay
Homo sapiens [13] = species on record: Homo sapiens; experiment: Selectivity ratio of IC50 for human full length ABHD6 expressed in Escherichia coli cells to IC50 for human recombinant MBP-tagged FAAH expressed in Escherichia coli cells by fluorescence based assay
[14] = target: Cannabinoid receptor 1 (Rattus norvegicus) (UniProt P20272); experiment: Displacement of [3H]CP55940 from CB1 receptor in rat brain by competition-equilibrium binding analysis; type: tissue-based
Summary of the method: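 Rat brain membranes as CB1 source; competition-equilibrium binding against [3H]CP-55,940.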
Target sequence in this assay (P20272 whole entry): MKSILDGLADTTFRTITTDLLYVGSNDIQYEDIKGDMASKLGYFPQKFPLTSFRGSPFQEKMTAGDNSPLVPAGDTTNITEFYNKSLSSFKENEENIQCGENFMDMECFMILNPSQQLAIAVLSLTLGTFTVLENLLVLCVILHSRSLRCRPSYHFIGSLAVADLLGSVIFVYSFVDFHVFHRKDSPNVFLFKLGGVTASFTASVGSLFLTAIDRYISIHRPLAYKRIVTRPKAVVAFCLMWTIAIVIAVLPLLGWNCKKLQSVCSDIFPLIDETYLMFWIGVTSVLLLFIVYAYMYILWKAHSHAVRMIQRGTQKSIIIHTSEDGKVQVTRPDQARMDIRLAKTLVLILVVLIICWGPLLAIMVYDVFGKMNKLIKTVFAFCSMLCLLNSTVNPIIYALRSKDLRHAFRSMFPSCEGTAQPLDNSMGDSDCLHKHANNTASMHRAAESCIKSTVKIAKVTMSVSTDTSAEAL

[15] = target: Cannabinoid receptor 2 (Mus musculus) (UniProt P47936); experiment: Displacement of [3H]CP55940 from mouse CB2 receptor expressed in HEK293 cells by competition-equilibrium binding analysis; type: cell-based
Cannabinoid receptor 2 (Mus musculus), sequence (P47936 whole entry): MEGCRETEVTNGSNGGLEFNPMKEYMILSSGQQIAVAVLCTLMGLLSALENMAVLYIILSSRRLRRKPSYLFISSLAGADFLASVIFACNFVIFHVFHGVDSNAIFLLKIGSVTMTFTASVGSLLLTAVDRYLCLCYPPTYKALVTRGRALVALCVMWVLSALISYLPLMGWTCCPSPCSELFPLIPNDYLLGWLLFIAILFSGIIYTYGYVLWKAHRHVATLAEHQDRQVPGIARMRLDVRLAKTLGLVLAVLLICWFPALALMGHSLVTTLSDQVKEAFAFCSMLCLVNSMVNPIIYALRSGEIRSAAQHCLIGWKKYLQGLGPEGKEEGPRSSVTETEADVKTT
Summary of the method: (§3)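 HEK293 cell membranes expressing mouse or human CB2; competition-equilibrium binding against [3H]CP-55,940.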

[16] = target: Cannabinoid receptor 2 (Homo sapiens) (UniProt P34972); experiment: Displacement of [3H]CP55940 from human CB2 receptor expressed in HEK293 cells by competition-equilibrium binding analysis; type: cell-based; summary of the method: as §3
Cannabinoid receptor 2 (Homo sapiens), sequence (P34972 whole entry): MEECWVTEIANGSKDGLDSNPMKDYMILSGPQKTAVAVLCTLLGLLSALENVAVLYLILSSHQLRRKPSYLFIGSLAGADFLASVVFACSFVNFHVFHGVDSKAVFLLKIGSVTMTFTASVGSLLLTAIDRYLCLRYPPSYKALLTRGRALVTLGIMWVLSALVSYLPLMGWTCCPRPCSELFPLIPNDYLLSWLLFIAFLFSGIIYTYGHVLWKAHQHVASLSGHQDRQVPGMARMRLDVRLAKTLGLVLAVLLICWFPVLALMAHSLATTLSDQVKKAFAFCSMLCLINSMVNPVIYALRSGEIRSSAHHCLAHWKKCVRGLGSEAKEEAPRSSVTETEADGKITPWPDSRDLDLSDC

[17] = Selectivity ratio of IC50 for human recombinant His-tagged MGL expressed in Escherichia coli BL21 DE3 cells to IC50 for rat recombinant His/GST-tagged FAAH expressed in Escherichia coli cells by fluorescence based assay
[18] = Selectivity ratio of IC50 for human full length ABHD6 expressed in Escherichia coli cells to IC50 for rat recombinant His/GST-tagged FAAH expressed in Escherichia coli cells by fluorescence based assay
[19] = target: Cannabinoid receptor 1 (Rattus norvegicus) (UniProt P20272); experiment: Displacement of [3H]CP55940 from CB1 receptor in rat brain by competition-equilibrium binding analysis
Target sequence in this assay (P20272 whole entry, looked up): as the sequence (P20272 whole entry) above

Row | Compound | pIC50 [1] | pIC50 [2] | pIC50 (Monoglyceride lipase) | half-life [3] [min] | half-life [4] [min] | half-life [5] [min] | half-life [6] [min] | half-life [7] [min] | half-life [8] [min] | half-life [9] [min] | half-life [10] [min] | half-life [11] [min] | Ratio IC50 (Homo sapiens [12]) | Ratio IC50 (Homo sapiens [13]) | Activity [14] | Activity [15] | Activity [16] | Ratio IC50 [17] | Ratio IC50 [18] | Activity [19]
1 | COc1ccc(N2CCN(C(=O)Oc3cccc(N4CCS(=O)(=O)CC4)c3)[C@H](C)C2)cc1 | 7.95 | 8.13 | < 6.00 | 15 to 25 | 15 to 25 | 15 to 25 | > 60 | > 60 | > 60 | > 60 | > 60 | > 60 | > 1000 | > 1000 | inactive | inactive | inactive | > 1000 | > 1000 | inactive
2 | C[C@@H]1CN(c2ccccc2)CCN1C(=O)Oc1cccc(N2CCS(=O)(=O)CC2)c1 | 7.75 | 8.24 | < 6.00 | 15 to 25 | 15 to 25 | 15 to 25 | > 60 | > 60 | > 60 | > 60 | > 60 | > 60 | > 1000 | > 1000 | inactive | inactive | inactive | > 1000 | > 1000 | inactive
3 | COc1ccc(C2CCN(C(=O)Oc3cccc(N4CCS(=O)(=O)CC4)c3)CC2)cc1 | 8.20 | 8.58 | < 6.00 | 15 to 25 | 15 to 25 | 15 to 25 | > 60 | > 60 | > 60 | > 60 | > 60 | > 60 | > 1000 | > 1000 | inactive | inactive | inactive | > 1000 | > 1000 | inactive
4 | CC1CN(c2ccccc2)CCN1C(=O)Oc1cccc(N2CCS(=O)(=O)CC2)c1 (stereo not given) | 8.59 | 8.26 | < 6.00 | 15 to 25 | 15 to 25 | 15 to 25 | > 60 | > 60 | > 60 | > 60 | > 60 | > 60 | > 1000 | > 1000 | inactive | inactive | inactive | > 1000 | > 1000 | inactive
5 | O=C(Oc1cccc(N2CCS(=O)(=O)CC2)c1)N1CCC(c2ccccc2)CC1 | 8.10 | 8.22 | < 6.00 | 15 to 25 | 15 to 25 | 15 to 25 | > 60 | > 60 | > 60 | > 60 | > 60 | > 60 | > 1000 | > 1000 | inactive | inactive | inactive | > 1000 | > 1000 | inactive
6 | O=C(Oc1cccc(N2CCS(=O)(=O)CC2)c1)N1CCN(Cc2cccc(Oc3ccccc3)c2)CC1 | 8.64 | 8.66 | < 6.00 | 15 to 25 | 15 to 25 | 15 to 25 | > 60 | > 60 | > 60 | > 60 | > 60 | > 60 | > 1000 | > 1000 | inactive | inactive | inactive | > 1000 | > 1000 | inactive
7 | O=C(Oc1cccc(N2CCS(=O)(=O)CC2)c1)N1CCC(c2ccc(OC(F)(F)F)cc2)CC1 | 8.43 | 8.40 | < 6.00 | 15 to 25 | 15 to 25 | 15 to 25 | > 60 | > 60 | > 60 | > 60 | > 60 | > 60 | > 1000 | > 1000 | inactive | inactive | inactive | > 1000 | > 1000 | inactive
8 | O=C(Oc1cccc(N2CCS(=O)(=O)CC2)c1)N1CCN(Cc2cccc(-c3ccccc3)c2)CC1 | 8.72 | 8.68 | < 6.00 | 15 to 25 | 15 to 25 | 15 to 25 | > 60 | > 60 | > 60 | > 60 | > 60 | > 60 | > 1000 | > 1000 | inactive | inactive | inactive | > 1000 | > 1000 | inactive
9 | N#Cc1ccc(C2CCN(C(=O)Oc3cccc(N4CCS(=O)(=O)CC4)c3)CC2)cc1 | 7.64 | 8.00 | < 6.00 | 15 to 25 | 15 to 25 | 15 to 25 | > 60 | > 60 | > 60 | > 60 | > 60 | > 60 | > 1000 | > 1000 | inactive | inactive | inactive | > 1000 | > 1000 | inactive
